Measurements gathered from unrelated publications.
Compare with care: the assays were run in different laboratories.
PIK3CA E545K: Phosphatidylinositol 4,5-bisphosphate 3-kinase catalytic subunit alpha isoform (PIK3CA, Homo sapiens, UniProt P42336, E545K)
PIK3CA E542K: Phosphatidylinositol 4,5-bisphosphate 3-kinase catalytic subunit alpha isoform (PIK3CA, Homo sapiens, UniProt P42336, E542K)
PIK3CA: Phosphatidylinositol 4,5-bisphosphate 3-kinase catalytic subunit alpha isoform (PIK3CA, Homo sapiens, UniProt P42336)
PIK3CA E545A: Phosphatidylinositol 4,5-bisphosphate 3-kinase catalytic subunit alpha isoform (PIK3CA, Homo sapiens, UniProt P42336, E545A)
PIK3CA I800L: Phosphatidylinositol 4,5-bisphosphate 3-kinase catalytic subunit alpha isoform (PIK3CA, Homo sapiens, UniProt P42336, I800L)
PIK3CA H1047L: Phosphatidylinositol 4,5-bisphosphate 3-kinase catalytic subunit alpha isoform (PIK3CA, Homo sapiens, UniProt P42336, H1047L)
PIK3CA H1047Y: Phosphatidylinositol 4,5-bisphosphate 3-kinase catalytic subunit alpha isoform (PIK3CA, Homo sapiens, UniProt P42336, H1047Y)

SMILES | target | effect on | technique | concentration | remaining binding
CNC(=O)c1ccc(Nc2ncc(C(F)(F)F)c(NCc3nccnc3N(C)S(C)(=O)=O)n2)cc1 | PIK3CA E545K | cell-free assay | competition with immobilised ligand | 0.1 µM | 100%
COc1cnc(Nc2cccc(S(N)(=O)=O)c2)nc1N1CCN(c2ccccc2)CC1 | PIK3CA E542K | binding | competition with immobilised ligand | 1 µM | 93%
CN(c1nccc(-c2cnn3ncccc23)n1)C1CC1 | PIK3CA | binding | – | 1 µM | 100%
CC(C)CC(=O)N1CCc2nc(-c3ccc(Br)cc3)nc(N(C)Cc3ccccc3)c2C1 | PIK3CA E545A | cell-free assay | competition with immobilised ligand | 0.1 µM | 100%
COc1ncc2cc3ccccc3nc2c1C#N | PIK3CA I800L | cell-free assay | competition with immobilised ligand | 5 µM | 86%
C[C@H]1CCN(c2nccc(-c3cnn4ncccc34)n2)C1 | PIK3CA H1047L | binding | – | 1 µM | 69%
C=CC(=O)N1CCC(C(=O)NCC(=O)N2CCN(c3nc(-c4cnc(N)nc4C(F)F)nc(N4CCOCC4)n3)CC2)CC1 | PIK3CA | binding | competition with immobilised ligand | 1 µM | 0.4%
CN(C)c1ncc(F)c(-c2cnn3ncccc23)n1 | PIK3CA H1047Y | binding | – | 1 µM | 100%
O=C(NCCCN1CCOCC1)c1ccc(Nc2ncc(Cl)c(-c3ccc(Cl)s3)n2)cc1 | PIK3CA E542K | binding | competition with immobilised ligand | 1 µM | 100%
O=C(O)[C@@H]1[C@@H](Cn2nnc3ccccc3c2=O)CC[C@H]1C(=O)c1ccc(OCCC2CCOCC2)cc1 | PIK3CA | cell-free assay | competition with immobilised ligand | 1 µM | 100%
CN(C)c1nccc(-c2cnc3ncccn23)n1 | PIK3CA H1047Y | binding | – | 1 µM | 50%
O=C(c1ccc(Nc2nccc(-c3cc4ccccc4s3)n2)cc1)N1CCC(N2CCCC2)CC1 | PIK3CA E545A | binding | competition with immobilised ligand | 1 µM | 100%
O=C(Nc1c[nH]nc1C(=O)NC1CCNCC1)c1cc(F)cc(F)c1 | PIK3CA I800L | binding | competition with immobilised ligand | 1 µM | 81%
CN(C(=O)c1ccccc1)c1cc(N(C)c2ccc3c(c2)CCc2ccc(C(=O)NCCN4CCOCC4)cc2C3=O)ccc1F | PIK3CA I800L | cell-free assay | competition with immobilised ligand | 1 µM | 62%
CNC(=O)[C@@H]1CC[C@@H](n2c(-c3ccc4cnccc4c3)nc3ccc(C(=O)NCc4cccc(C(N)=O)c4)cc32)C1 | Phosphatidylinositol 4,5-bisphosphate 3-kinase catalytic subunit alpha isoform (PIK3CA, Homo sapiens, UniProt P42336, M1043I) | binding | competition with immobilised ligand | 1 µM | 79%
CN1CCN(c2ccc(Nc3nccc(-c4ccccc4)n3)cc2C(F)(F)F)CC1 | PIK3CA I800L | binding | – | 10 µM | 56%
O=C(NC[C@@H]1[C@H]2CN(C(=O)OCc3cc(C(F)(F)F)cc(C(F)(F)F)c3)C[C@@H]12)c1ccc2[nH]nnc2c1 | PIK3CA E542K | cell-free assay | competition with immobilised ligand | 1 µM | 75%
O=C(NCCCN1CCOCC1)c1ccc(Nc2nccc(-c3cc4ccccc4s3)n2)cc1 | Phosphatidylinositol 4,5-bisphosphate 3-kinase catalytic subunit alpha isoform (PIK3CA, Homo sapiens, UniProt P42336, C420R) | binding | competition with immobilised ligand | 1 µM | 89%
CSc1cccnc1N1CCN(Cc2nc3ccccc3[nH]2)CC1 | PIK3CA H1047L | cell-free assay | competition with immobilised ligand | 1 µM | 87%
N[C@@H]1CCN(c2nccc(-c3cnn4ncccc34)n2)C1 | PIK3CA E542K | binding | – | 1 µM | 80%
O=c1nc(-c2ccccn2)sc2ccccc12 | PIK3CA E545K | cell-free assay | competition with immobilised ligand | 1 µM | 65%
CCN1CCN(Cc2ccc(C(=O)Nc3ccc(C)c(Oc4ccc5c(c4)CC(=O)N5)c3)cc2C(F)(F)F)CC1 | PIK3CA | binding | competition with immobilised ligand | 1 µM | 86%
c1cnn2ncc(-c3ccnc(N4CCC45COC5)n3)c2c1 | PIK3CA H1047L | binding | – | 1 µM | 62%
CCC(=O)N[C@H]1CC[C@@H](C(=O)N(C)c2ccc(-c3nc4ccccc4o3)cc2)C1 | PIK3CA E545K | cell-free assay | competition with immobilised ligand | 1 µM | 74%
